For test [1], the system named is Candida albicans. The experiment in a line: Antifungal activity against Candida albicans cpcc 400616 after 2 to 7 days by broth microdilution method. In kind it is functional. The procedure, abridged:
(§1)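 Broth microdilution in 96-well plates per NCCLS. Compounds and fluconazole reference dissolved in DMSO, serially diluted in growth medium, then inoculum suspension added, final concentrations 128 to 0.25 µg/mL (twofold series). Incubated at 32°C. MIC read visually after 2-7 d.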
Background: Dilution methods test growth across graded concentrations, often in twofold steps.

For a further test, the system named is Cryptococcus neoformans. The experiment in a line: Antifungal activity against Cryptococcus neoformans cgmcc 2.3161 after 2 to 7 days by broth microdilution method. In kind it is functional. The procedure, abridged: as §1
The subject of another test is Candida tropicalis. The test is described as follows: Antifungal activity against Candida tropicalis cgmcc 2.3739 after 2 to 7 days by broth microdilution method. Type of test: functional. An outline of the steps:
as §1

Another test relates to HepG2. The test is described as follows: Cytotoxicity against human HepG2 cells by MTT assay. Type of test: cell-based. On the technique in general: Tetrazolium assays rely on reduction of a dye to a coloured formazan, in cell work by metabolically active cells.
For test [2], the system named is Candida albicans. The experiment in a line: Antifungal activity against fluconazole-resistant Candida albicans 103 after 2 to 7 days by broth microdilution method. Type of test: functional. The procedure, abridged: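 Broth microdilution per NCCLS. Compounds dissolved in DMSO, serially diluted in growth medium, then inoculum suspension added to give final concentrations of 128 to 0.25 µg/mL (twofold steps). Plates incubated at 32°C. MIC read by visual observation after 2-7 d. Fluconazole served as reference drug.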

The next test deals with HT-29. The experiment in a line: Cytotoxicity against human HT-29 cells by MTT assay. Type of test: cell-based.
In a further test the test system is Aspergillus fumigatus. The experiment in a line: Antifungal activity against Aspergillus fumigatus cgmcc 3.7795 after 2 to 7 days by broth microdilution method. Type of test: functional. An outline of the steps:
as §1

A further test has as its system H9c2. The experiment in a line: Cytotoxicity against rat H9c2 cells by MTT assay. Type of test: cell-based.
In another test the test system is A549. The experiment in a line: Cytotoxicity against human A549 cells by MTT assay. Type of test: cell-based.
In test [3] the test system is Candida albicans. The experiment in a line: Antifungal activity against fluconazole-sensitive Candida albicans ATCC SC5314 after 2 to 7 days by broth microdilution method. Type of test: functional. The procedure, abridged: as §1

The record followed here is ChEMBL document CHEMBL4261620, “Design, synthesis, and biological evaluation of 4-chloro-2H-thiochromenes featuring nitrogen-containing side chains as potent antifungal agents” (Bioorg Med Chem Lett, 2018).

Each structure is given as a SMILES string. Values after ≈ are worked out from the molar mass of the structure shown. Bounds are passed on as bounds.

Take `CC(C)N(CC1=C(Cl)c2cc(Br)ccc2SC1)C(C)C`: the MIC (as a rule, the lowest concentration that inhibits growth of the organism) against Candida albicans [1] is 0.5 µg/mL (≈ 1.33 µM); against Cryptococcus neoformans it was 0.25 µg/mL (≈ 0.667 µM); in the test with Candida tropicalis, > 128 µg/mL; in the test on Candida albicans [2], 0.5 µg/mL (≈ 1.33 µM); in the test on Aspergillus fumigatus, > 128 µg/mL; with Candida albicans [3] it was 0.5 µg/mL (≈ 1.33 µM). Besides, the half-inhibitory concentration (IC50) (in general, the concentration that inhibits the measured activity by half) was > 100 µg/mL with HepG2, > 100 µg/mL with HT-29, > 100 µg/mL in the test with H9c2 and 36 µg/mL (≈ 96.2 µM) in the test on A549.
Turning to `COc1cccc2c1C(=O)c1c(O)c3c(c(O)c1C2=O)C[C@@](O)(C(=O)CO)C[C@@H]3O[C@H]1C[C@H](N)[C@H](O)[C@H](C)O1`, the IC50 with HepG2 is 2.9 µg/mL (≈ 5.34 µM); in the test on HT-29, 1.44 µg/mL (≈ 2.65 µM); in the test on H9c2, 0.29 µg/mL (≈ 0.534 µM); in the test with A549, 1.77 µg/mL (≈ 3.26 µM).
On to `CCN(CC)CC1=C(Cl)c2cc(Cl)ccc2SC1`, for which the MIC against Candida albicans [1] was 4 µg/mL (≈ 13.2 µM); against Cryptococcus neoformans it was 1 µg/mL (≈ 3.31 µM); in the test with Candida tropicalis, 2 µg/mL (≈ 6.62 µM); in the test on Candida albicans [2], 8 µg/mL (≈ 26.5 µM); in the test on Aspergillus fumigatus it was > 128 µg/mL; against Candida albicans [3], 0.5 µg/mL (≈ 1.65 µM). The IC50 in the test on HepG2, in the test on HT-29, in the test on H9c2 and with A549 was > 100 µg/mL each time.
For `O=CC1=C(Cl)c2cc(Br)ccc2SC1`, the minimum inhibitory concentration (MIC) against Candida albicans [1] is 32 µg/mL (≈ 111 µM); against Cryptococcus neoformans it was 32 µg/mL (≈ 111 µM); in the test on Candida tropicalis it was 64 µg/mL (≈ 221 µM); against Candida albicans [2], 64 µg/mL (≈ 221 µM); in the test on Aspergillus fumigatus, > 128 µg/mL; against Candida albicans [3], 16 µg/mL (≈ 55.3 µM). Moreover, the IC50 is 26.6 µg/mL (≈ 91.9 µM) in the test with HepG2, 28.8 µg/mL (≈ 99.4 µM) in the test on HT-29, > 100 µg/mL with H9c2 and > 100 µg/mL in the test on A549.
Take `O=CC1=C(Cl)c2cc(Cl)ccc2SC1`: the minimum inhibitory concentration (MIC) is 64 µg/mL (≈ 261 µM) in the test with Candida albicans [1]; 32 µg/mL (≈ 131 µM) in the test with Cryptococcus neoformans; 32 µg/mL (≈ 131 µM) against Candida tropicalis; 64 µg/mL (≈ 261 µM) with Candida albicans [2]; > 128 µg/mL in the test on Aspergillus fumigatus; 32 µg/mL (≈ 131 µM) with Candida albicans [3]. The concentration for half-maximal inhibition (IC50) with HepG2 was 21.5 µg/mL (≈ 87.8 µM); with HT-29, 18.4 µg/mL (≈ 75.2 µM); in the test on H9c2, > 100 µg/mL; with A549 it was > 100 µg/mL.
For `Cc1ccc2c(c1)C(=O)CCS2`, the MIC is 16 µg/mL (≈ 89.8 µM) in the test on Candida albicans [1]; 32 µg/mL (≈ 180 µM) in the test with Cryptococcus neoformans; 4 µg/mL (≈ 22.4 µM) against Candida tropicalis; 64 µg/mL (≈ 359 µM) against Candida albicans [2]; > 128 µg/mL with Aspergillus fumigatus; 8 µg/mL (≈ 44.9 µM) against Candida albicans [3].
With `O=CC1=C(Cl)c2cc(F)ccc2SC1`, the MIC against Candida albicans [1] is 64 µg/mL (≈ 280 µM); with Cryptococcus neoformans it was 32 µg/mL (≈ 140 µM); against Candida tropicalis, 16 µg/mL (≈ 70 µM); in the test on Candida albicans [2], 64 µg/mL (≈ 280 µM); in the test with Aspergillus fumigatus, > 128 µg/mL; in the test on Candida albicans [3] it was 64 µg/mL (≈ 280 µM).
Regarding `Cc1ccc2c(c1)C(Cl)=C(C=O)CS2`, the minimal inhibitory concentration (MIC) against Candida albicans [1] is 32 µg/mL (≈ 142 µM); with Cryptococcus neoformans, 64 µg/mL (≈ 285 µM); against Candida tropicalis, 64 µg/mL (≈ 285 µM); against Candida albicans [2], 64 µg/mL (≈ 285 µM); with Aspergillus fumigatus it was > 128 µg/mL; against Candida albicans [3] it was 16 µg/mL (≈ 71.2 µM).
Take `OC(Cn1cncn1)(Cn1cncn1)c1ccc(F)cc1F` [FLUCONAZOLE]: the MIC was 4 µg/mL (≈ 13.1 µM) against Candida albicans [1]; 1 µg/mL (≈ 3.27 µM) against Cryptococcus neoformans; 2 µg/mL (≈ 6.53 µM) with Candida tropicalis; 32 µg/mL (≈ 104 µM) in the test with Candida albicans [2]; > 128 µg/mL in the test with Aspergillus fumigatus; 1 µg/mL (≈ 3.27 µM) against Candida albicans [3]. Moreover, the IC50 with HepG2, with HT-29, with H9c2 and with A549 was > 100 µg/mL throughout.
